In ChEMBL document CHEMBL3352626, “Synthesis and biological evaluation of novel oxindole-based RTK inhibitors as anti-cancer agents” (Bioorg Med Chem, 2014):
The source made the active and inactive calls. The rule behind the calls is not given here.

Legend:
A549 [1] = test: Cell cycle arrest at G1 phase in human A549 cells at 3 to 6 uM after 24 hrs by flow cytometry; format: functional, cell-based
Method in brief: (§1)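 Cells seeded in 60 mm plates, treated for 24 h, washed twice in PBS and fixed in ice-cold 75% ethanol. Stained overnight at 4 °C with PI ([…]) containing RNase 180 U/ml, 0.15% Triton X-100 and polyethylene glycol in 4 mmol/l citrate, pH 7.8. DNA content measured by FACScan flow cytometry against a DMSO group. Mean ± SEM of three independent experiments.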

[2] = target: T1, Serine/threonine-protein kinase Sgk1 (Homo sapiens) (UniProt O00141); test: Inhibition of recombinant SGK1 (unknown origin) at 10 uM after 1 hr by microfluidic assay
T1 sequence (whole entry): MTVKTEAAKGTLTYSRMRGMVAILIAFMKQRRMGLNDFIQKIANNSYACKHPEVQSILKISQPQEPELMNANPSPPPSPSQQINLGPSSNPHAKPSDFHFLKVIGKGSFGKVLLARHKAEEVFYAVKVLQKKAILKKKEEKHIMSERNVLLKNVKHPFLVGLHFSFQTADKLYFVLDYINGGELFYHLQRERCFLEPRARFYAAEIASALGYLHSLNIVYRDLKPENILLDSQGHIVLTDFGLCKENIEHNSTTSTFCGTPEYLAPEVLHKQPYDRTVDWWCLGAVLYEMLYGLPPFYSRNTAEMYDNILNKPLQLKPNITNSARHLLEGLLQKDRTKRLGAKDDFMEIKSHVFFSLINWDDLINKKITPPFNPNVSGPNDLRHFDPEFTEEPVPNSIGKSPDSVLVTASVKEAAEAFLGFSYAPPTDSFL
Method in brief: (§2)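 Caliper microfluidic mobility-shift assay using recombinant kinases from Carna. Enzyme, substrate, ATP (at Km) and compound reacted for 1 h, then stopped with EDTA. Substrate-to-phosphoproduct conversion read on EZ Reader II. Percent inhibition calculated relative to no-enzyme blanks and full-reaction wells, each containing 2.5% DMSO.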

[3] = target: Vascular endothelial growth factor receptor 2 (Homo sapiens) (UniProt P35968); test: Inhibition of recombinant KDR (unknown origin) at 1 uM after 1 hr by microfluidic assay; method in brief: as §2
Sequence of Vascular endothelial growth factor receptor 2 (Homo sapiens) (P35968 whole entry): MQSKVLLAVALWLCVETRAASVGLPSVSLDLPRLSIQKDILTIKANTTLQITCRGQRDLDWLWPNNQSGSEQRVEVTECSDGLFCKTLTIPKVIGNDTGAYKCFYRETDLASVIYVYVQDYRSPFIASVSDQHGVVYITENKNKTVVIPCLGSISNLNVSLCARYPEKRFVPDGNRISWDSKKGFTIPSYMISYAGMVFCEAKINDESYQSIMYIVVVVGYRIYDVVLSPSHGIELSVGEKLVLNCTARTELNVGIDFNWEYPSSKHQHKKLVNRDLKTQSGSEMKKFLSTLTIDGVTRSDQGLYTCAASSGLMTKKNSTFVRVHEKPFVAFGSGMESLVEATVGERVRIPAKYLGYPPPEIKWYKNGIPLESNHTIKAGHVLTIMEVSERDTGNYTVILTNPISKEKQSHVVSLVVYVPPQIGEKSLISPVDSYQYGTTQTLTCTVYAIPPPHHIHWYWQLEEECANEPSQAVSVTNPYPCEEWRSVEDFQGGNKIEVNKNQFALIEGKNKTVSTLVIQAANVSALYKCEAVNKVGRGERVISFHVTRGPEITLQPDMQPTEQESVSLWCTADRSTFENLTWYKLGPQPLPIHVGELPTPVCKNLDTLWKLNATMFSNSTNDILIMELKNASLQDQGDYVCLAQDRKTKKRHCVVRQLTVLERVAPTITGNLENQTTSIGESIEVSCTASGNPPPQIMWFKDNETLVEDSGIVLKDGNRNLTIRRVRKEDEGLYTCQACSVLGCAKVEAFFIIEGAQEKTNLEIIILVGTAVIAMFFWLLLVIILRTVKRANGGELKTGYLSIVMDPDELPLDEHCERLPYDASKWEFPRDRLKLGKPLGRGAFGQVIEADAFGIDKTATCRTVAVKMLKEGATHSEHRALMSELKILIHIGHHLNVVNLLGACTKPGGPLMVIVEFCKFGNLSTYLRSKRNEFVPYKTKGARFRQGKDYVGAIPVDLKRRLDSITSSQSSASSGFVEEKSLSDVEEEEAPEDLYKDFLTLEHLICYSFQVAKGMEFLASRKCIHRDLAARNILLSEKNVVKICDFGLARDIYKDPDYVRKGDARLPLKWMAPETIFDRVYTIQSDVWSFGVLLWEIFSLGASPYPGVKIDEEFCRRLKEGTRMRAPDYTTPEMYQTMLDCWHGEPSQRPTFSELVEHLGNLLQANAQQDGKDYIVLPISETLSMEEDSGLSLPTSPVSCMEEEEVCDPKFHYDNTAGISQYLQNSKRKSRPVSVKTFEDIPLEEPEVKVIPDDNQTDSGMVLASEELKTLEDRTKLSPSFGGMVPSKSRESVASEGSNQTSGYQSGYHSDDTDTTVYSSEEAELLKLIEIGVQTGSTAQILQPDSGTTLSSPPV

Aurora kinase B [4] = target: T2, Aurora kinase B (Homo sapiens, UniProt Q96GD4); test: Inhibition of recombinant Aur B (unknown origin) after 1 hr by microfluidic assay; method in brief: as §2
T2 sequence (Q96GD4 whole entry): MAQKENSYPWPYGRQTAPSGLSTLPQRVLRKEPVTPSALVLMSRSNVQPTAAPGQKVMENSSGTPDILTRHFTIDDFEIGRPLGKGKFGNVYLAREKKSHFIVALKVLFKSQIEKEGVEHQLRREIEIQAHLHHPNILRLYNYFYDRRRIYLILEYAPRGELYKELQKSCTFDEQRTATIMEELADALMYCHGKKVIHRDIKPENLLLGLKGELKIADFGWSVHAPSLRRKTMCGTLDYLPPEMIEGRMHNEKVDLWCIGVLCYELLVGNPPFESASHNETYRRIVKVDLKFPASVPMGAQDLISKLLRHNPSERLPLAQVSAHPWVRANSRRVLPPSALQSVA

[5] = Cell cycle arrest in human SGC7901 cells assessed as reduction of cells in S phase at 3 to 6 uM after 24 hrs by flow cytometry; format: functional, cell-based; conditions: SGC-7901; method in brief: as §1
[6] = Antiproliferative activity against human HCC827 cells at 10 uM after 72 hrs by MTS assay; format: functional
[7] = Antiproliferative activity against human PM8910 cells at 10 uM after 72 hrs by MTS assay; format: functional
[8] = Antiproliferative activity against human Bel7402 cells at 10 uM after 72 hrs by MTS assay; format: functional, Bel-7402
[9] = Antiproliferative activity against human Bel7402 cells after 72 hrs by MTS assay; format: functional, cell-based; conditions: Bel-7402, 72 h
Method in brief: (§3)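 Cells at 4 × 10^4 cells/ml, seeded and left overnight, then exposed in triplicate to 30, 10, 3, 1, 0.3 and 0.1 µM compound in DMSO for 72 h at 37 °C under 5% CO2. MTS dye added for 4 h and absorbance read at 490 nm. Inhibition = (1 − OD treated/OD DMSO control) × 100. IC50 derived from the dilution series.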

[10] = Antiproliferative activity against rat NRK-52E cells after 72 hrs by MTS assay; format: cell-based
[11] = Antiproliferative activity against human PM8910 cells after 72 hrs by MTS assay; format: functional, cell-based; conditions: PM8910, 72 h; method in brief: as §3
[12] = Cell cycle arrest in human PM8910 cells assessed as reduction of cells in S phase at 3 to 6 uM after 24 hrs by flow cytometry; format: functional, cell-based; method in brief: as §1
[13] = target: Platelet-derived growth factor receptor beta (Homo sapiens) (UniProt P09619); test: Inhibition of recombinant PDGFRb (unknown origin) at 1 uM after 1 hr by microfluidic assay; method in brief: as §2
Sequence of Platelet-derived growth factor receptor beta (Homo sapiens) (P09619 whole entry): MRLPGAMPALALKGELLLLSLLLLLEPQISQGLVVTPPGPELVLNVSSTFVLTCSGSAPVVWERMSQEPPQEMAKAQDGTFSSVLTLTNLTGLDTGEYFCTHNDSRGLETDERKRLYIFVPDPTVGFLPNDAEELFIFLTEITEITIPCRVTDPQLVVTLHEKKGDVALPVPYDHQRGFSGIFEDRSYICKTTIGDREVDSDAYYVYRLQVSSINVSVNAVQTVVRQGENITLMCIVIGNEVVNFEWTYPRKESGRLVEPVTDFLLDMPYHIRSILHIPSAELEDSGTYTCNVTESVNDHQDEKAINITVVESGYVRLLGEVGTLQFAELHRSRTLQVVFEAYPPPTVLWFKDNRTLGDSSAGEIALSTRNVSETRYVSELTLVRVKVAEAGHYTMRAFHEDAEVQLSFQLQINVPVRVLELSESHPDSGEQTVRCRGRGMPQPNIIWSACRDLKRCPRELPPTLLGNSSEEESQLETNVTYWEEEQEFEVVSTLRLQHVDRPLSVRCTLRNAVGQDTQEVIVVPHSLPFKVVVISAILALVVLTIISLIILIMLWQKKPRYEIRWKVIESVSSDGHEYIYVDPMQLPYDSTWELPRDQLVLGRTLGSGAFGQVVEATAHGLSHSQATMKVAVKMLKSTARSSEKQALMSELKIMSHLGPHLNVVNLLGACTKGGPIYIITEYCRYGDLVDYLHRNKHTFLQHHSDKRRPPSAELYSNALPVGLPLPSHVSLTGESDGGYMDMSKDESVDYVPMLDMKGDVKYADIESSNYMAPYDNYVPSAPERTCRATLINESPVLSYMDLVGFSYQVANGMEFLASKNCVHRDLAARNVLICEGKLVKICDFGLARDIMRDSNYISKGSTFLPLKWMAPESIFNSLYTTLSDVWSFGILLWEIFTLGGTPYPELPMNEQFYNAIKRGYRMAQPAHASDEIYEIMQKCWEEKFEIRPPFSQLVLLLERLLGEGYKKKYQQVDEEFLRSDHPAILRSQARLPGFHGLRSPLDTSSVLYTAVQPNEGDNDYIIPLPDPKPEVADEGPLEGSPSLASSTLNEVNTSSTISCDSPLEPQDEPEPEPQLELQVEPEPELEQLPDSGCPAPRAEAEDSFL

Aurora kinase B [14] = target: T2, Aurora kinase B; test: Inhibition of recombinant Aur B (unknown origin) at 10 uM after 1 hr by microfluidic assay; method in brief: as §2
Aurora kinase B [15] = target: T2, Aurora kinase B; test: Inhibition of recombinant Aur B (unknown origin) at 1 uM after 1 hr by microfluidic assay; method in brief: as §2
A549 [16] = test: Antiproliferative activity against human A549 cells at 10 uM after 72 hrs by MTS assay; format: functional
[17] = Antiproliferative activity against human HCC827 cells after 72 hrs by MTS assay; format: functional, cell-based; conditions: HCC827, 72 h; method in brief: as §3
[18] = target: Epidermal growth factor receptor (Homo sapiens) (UniProt P00533); test: Inhibition of recombinant EGFR (unknown origin) at 1 uM after 1 hr by microfluidic assay; method in brief: as §2
Sequence of Epidermal growth factor receptor (Homo sapiens) (P00533 whole entry): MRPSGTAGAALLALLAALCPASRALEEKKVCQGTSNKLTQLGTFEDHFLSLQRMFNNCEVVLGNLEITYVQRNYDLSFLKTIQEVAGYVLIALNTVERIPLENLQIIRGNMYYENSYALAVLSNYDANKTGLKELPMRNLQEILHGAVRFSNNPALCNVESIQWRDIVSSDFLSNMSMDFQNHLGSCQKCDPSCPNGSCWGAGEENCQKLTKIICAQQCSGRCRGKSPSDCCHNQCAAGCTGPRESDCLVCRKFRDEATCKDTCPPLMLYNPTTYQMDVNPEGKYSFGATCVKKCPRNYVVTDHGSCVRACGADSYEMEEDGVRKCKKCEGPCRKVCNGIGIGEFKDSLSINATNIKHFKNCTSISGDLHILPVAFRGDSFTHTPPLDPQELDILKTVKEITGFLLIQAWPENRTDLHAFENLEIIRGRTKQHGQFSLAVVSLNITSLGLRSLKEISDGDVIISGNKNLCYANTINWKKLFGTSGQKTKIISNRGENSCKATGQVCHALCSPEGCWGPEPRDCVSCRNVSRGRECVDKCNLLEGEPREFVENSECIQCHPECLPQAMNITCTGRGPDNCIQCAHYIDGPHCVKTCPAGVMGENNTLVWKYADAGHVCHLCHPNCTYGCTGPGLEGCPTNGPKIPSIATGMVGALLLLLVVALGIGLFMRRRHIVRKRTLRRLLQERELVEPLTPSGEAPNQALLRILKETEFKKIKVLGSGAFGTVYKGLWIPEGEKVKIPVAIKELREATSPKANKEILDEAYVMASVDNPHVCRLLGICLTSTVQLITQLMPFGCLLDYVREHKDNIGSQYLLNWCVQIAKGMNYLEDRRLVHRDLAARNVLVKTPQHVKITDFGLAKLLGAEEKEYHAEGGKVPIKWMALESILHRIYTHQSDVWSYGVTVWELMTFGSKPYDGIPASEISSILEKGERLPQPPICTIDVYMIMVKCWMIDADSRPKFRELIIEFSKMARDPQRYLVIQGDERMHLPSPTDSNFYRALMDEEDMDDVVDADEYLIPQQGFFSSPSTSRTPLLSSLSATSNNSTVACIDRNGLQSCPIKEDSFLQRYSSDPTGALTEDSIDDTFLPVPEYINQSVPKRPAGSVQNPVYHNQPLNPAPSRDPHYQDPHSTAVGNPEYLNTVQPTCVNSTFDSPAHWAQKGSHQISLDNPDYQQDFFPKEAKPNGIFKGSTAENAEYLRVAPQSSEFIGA

A549 [19] = test: Antiproliferative activity against human A549 cells after 72 hrs by MTS assay; format: functional, cell-based; conditions: A549, 72 h; method in brief: as §3
[20] = Cell cycle arrest at G1 phase in human PM8910 cells at 3 to 6 uM after 24 hrs by flow cytometry; format: functional, cell-based; method in brief: as §1
[21] = Antiproliferative activity against human H460 cells at 10 uM after 72 hrs by MTS assay; format: functional, NCI-H460
[22] = target: T1, Serine/threonine-protein kinase Sgk1 (Homo sapiens); test: Inhibition of recombinant SGK1 (unknown origin) at 1 uM after 1 hr by microfluidic assay; method in brief: as §2
Aurora kinase B [23] = target: T2, Aurora kinase B; test: Inhibition of recombinant Aur B (unknown origin) at 0.1 uM after 1 hr by microfluidic assay; method in brief: as §2
[24] = target: T1, Serine/threonine-protein kinase Sgk1 (Homo sapiens); test: Inhibition of recombinant SGK1 (unknown origin) at 0.1 uM after 1 hr by microfluidic assay; method in brief: as §2
[25] = target: T3, Mast/stem cell growth factor receptor Kit (Homo sapiens, UniProt P10721); test: Inhibition of recombinant c-Kit (unknown origin) at 10 uM after 1 hr by microfluidic assay; method in brief: as §2
T3 sequence (P10721 whole entry): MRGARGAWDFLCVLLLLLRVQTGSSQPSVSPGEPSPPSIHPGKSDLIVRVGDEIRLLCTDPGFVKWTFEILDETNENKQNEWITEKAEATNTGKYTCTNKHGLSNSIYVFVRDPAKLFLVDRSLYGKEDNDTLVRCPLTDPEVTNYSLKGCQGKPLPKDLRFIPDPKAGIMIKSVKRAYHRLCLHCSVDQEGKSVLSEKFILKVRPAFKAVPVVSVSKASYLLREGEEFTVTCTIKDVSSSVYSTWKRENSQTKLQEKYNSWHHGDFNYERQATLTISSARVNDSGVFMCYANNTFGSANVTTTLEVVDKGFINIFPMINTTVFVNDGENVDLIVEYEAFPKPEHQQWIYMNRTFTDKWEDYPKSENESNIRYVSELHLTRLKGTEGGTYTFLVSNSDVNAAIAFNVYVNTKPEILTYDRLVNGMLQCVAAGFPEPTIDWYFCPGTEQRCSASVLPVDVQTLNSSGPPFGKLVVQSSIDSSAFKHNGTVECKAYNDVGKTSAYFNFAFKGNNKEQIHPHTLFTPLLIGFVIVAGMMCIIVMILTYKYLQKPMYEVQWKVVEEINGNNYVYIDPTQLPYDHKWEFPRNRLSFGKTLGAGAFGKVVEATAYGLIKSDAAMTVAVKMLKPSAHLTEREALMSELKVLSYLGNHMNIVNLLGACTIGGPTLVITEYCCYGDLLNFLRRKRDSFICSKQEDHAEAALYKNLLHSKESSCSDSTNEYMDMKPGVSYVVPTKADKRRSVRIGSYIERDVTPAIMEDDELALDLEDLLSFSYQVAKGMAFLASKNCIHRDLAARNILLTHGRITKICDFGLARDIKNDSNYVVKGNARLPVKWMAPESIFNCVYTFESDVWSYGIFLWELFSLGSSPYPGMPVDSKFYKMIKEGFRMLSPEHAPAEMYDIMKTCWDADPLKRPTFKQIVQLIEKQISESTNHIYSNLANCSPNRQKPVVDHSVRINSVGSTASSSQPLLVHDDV

[26] = target: Epidermal growth factor receptor (Homo sapiens) (UniProt P00533); test: Inhibition of recombinant EGFR (unknown origin) at 10 uM after 1 hr by microfluidic assay; method in brief: as §2
[27] = target: Platelet-derived growth factor receptor beta (Homo sapiens) (UniProt P09619); test: Inhibition of recombinant PDGFRb (unknown origin) at 0.1 uM after 1 hr by microfluidic assay; method in brief: as §2
U-251 = test: Antiproliferative activity against human U251 cells at 10 uM after 72 hrs by MTS assay; format: functional
Method in brief: (§4)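 Single-concentration screen. Cells at 4 × 10^4 cells/ml, seeded and incubated overnight, then given 10 µM compound in DMSO for 72 h (37 °C, 5% CO2), with DMSO-only controls. MTS added for 4 h and A490 read. Percent inhibition = (1 − OD490 treated/OD490 control) × 100, from triplicate experiments.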

[28] = Antiproliferative activity against human SGC7901 cells after 72 hrs by MTS assay; format: functional, cell-based; conditions: SGC-7901, 72 h; method in brief: as §3
[29] = Antiproliferative activity against human SGC7901 cells at 10 uM after 72 hrs by MTS assay; format: functional, SGC-7901
[30] = Antiproliferative activity against human SKBR3 cells at 10 uM after 72 hrs by MTS assay; format: functional, SK-BR-3; method in brief: as §4
[31] = target: T3, Mast/stem cell growth factor receptor Kit; test: Inhibition of recombinant c-Kit (unknown origin) after 1 hr by microfluidic assay; method in brief: as §2
[32] = target: Vascular endothelial growth factor receptor 2 (Homo sapiens) (UniProt P35968); test: Inhibition of recombinant KDR (unknown origin) at 0.1 uM after 1 hr by microfluidic assay; method in brief: as §2
[33] = target: Platelet-derived growth factor receptor beta (Homo sapiens) (UniProt P09619); test: Inhibition of recombinant PDGFRb (unknown origin) at 10 uM after 1 hr by microfluidic assay; method in brief: as §2
[34] = target: T3, Mast/stem cell growth factor receptor Kit; test: Inhibition of recombinant c-Kit (unknown origin) at 1 uM after 1 hr by microfluidic assay; method in brief: as §2
[35] = Cell cycle arrest at G1 phase in human SGC7901 cells at 3 to 6 uM after 24 hrs by flow cytometry; format: functional, cell-based; conditions: SGC-7901; method in brief: as §1
A549 [36] = test: Cell cycle arrest in human A549 cells assessed as reduction of cells in S phase at 3 to 6 uM after 24 hrs by flow cytometry; format: functional, cell-based; method in brief: as §1
[37] = target: Epidermal growth factor receptor (Homo sapiens) (UniProt P00533); test: Inhibition of recombinant EGFR (unknown origin) at 0.1 uM after 1 hr by microfluidic assay; method in brief: as §2
NCI-H1975 = test: Antiproliferative activity against human NCI-H1975 cells at 10 uM after 72 hrs by MTS assay; format: functional; method in brief: as §4
[38] = target: Vascular endothelial growth factor receptor 2 (Homo sapiens) (UniProt P35968); test: Inhibition of recombinant KDR (unknown origin) at 10 uM after 1 hr by microfluidic assay; method in brief: as §2
[39] = target: T3, Mast/stem cell growth factor receptor Kit; test: Inhibition of recombinant c-Kit (unknown origin) at 0.1 uM after 1 hr by microfluidic assay; method in brief: as §2
[40] = Antiproliferative activity against human H460 cells after 72 hrs by MTS assay; format: functional, cell-based; conditions: NCI-H460, 72 h; method in brief: as §3
[41] = Cell cycle arrest at G1 phase in human SGC7901 cells at 5 to 10 uM after 24 hrs by flow cytometry; format: functional, cell-based; conditions: SGC-7901; method in brief: as §1
[42] = Cell cycle arrest in human SGC7901 cells assessed as reduction of cells in S phase at 5 to 10 uM after 24 hrs by flow cytometry; format: functional, cell-based; conditions: SGC-7901; method in brief: as §1
A549 [43] = test: Cell cycle arrest at G1 phase in human A549 cells at 5 to 10 uM after 24 hrs by flow cytometry; format: functional, cell-based; method in brief: as §1
[44] = Cell cycle arrest at G1 phase in human PM8910 cells at 5 to 10 uM after 24 hrs by flow cytometry; format: functional, cell-based; method in brief: as §1
[45] = Cell cycle arrest in human PM8910 cells assessed as reduction of cells in S phase at 5 to 10 uM after 24 hrs by flow cytometry; format: functional, cell-based; method in brief: as §1
A549 [46] = test: Cell cycle arrest in human A549 cells assessed as reduction of cells in S phase at 5 to 10 uM after 24 hrs by flow cytometry; format: functional, cell-based; method in brief: as §1

O=C1Nc2ccccc2/C1=C/c1ccc(N2CCN(C(=O)CCCl)CC2)cc1
Activity (A549 [1]): Active | inhibition [2]: 42.4% | inhibition [3]: 14.7% | IC50 (Aurora kinase B [4]): 0.587 µM | Activity [5]: Active | Activity [6]: 56.47% | Activity [7]: 59.46% | Activity [8]: 49.21% | IC50 [9]: 3.39 µM | IC50 [10]: > 30 µM | IC50 [11]: 2.76 µM | Activity [12]: Active | inhibition [13]: 46.7% | inhibition (Aurora kinase B [14]): 88.3% | inhibition (Aurora kinase B [15]): 53.5% | Activity (A549 [16]): 54.9% | IC50 [17]: 12.7 µM | inhibition [18]: 20% | IC50 (A549 [19]): 3.04 µM | Activity [20]: Active | Activity [21]: 66.63% | inhibition [22]: 11.8% | inhibition (Aurora kinase B [23]): 14.4% | inhibition [24]: 3.56% | inhibition [25]: 57.6% | inhibition [26]: 24.3% | inhibition [27]: 13.6% | Activity (U-251): 20.43% | IC50 [28]: 2.85 µM | Activity [29]: 60.98% | Activity [30]: 26.45% | IC50 [31]: 0.071 µM | inhibition [32]: 6% | inhibition [33]: 76% | inhibition [34]: 56.4% | Activity [35]: Active | Activity (A549 [36]): Active | inhibition [37]: 19.1% | Activity (NCI-H1975): 67.22% | inhibition [38]: 62.6% | inhibition [39]: 31.9% | IC50 [40]: 20.1 µM

C=CC(=O)N1CCN(c2ccc(/C=C3\C(=O)Nc4ccccc43)cc2)CC1
inhibition [2]: 90.7% | inhibition [3]: 7.2% | IC50 (Aurora kinase B [4]): 2.21 µM | Activity [6]: 57.19% | Activity [7]: 59.52% | Activity [8]: 55.06% | IC50 [9]: 7.68 µM | IC50 [10]: 28.8 µM | Activity [41]: Active | Activity [42]: Active | IC50 [11]: 6.74 µM | inhibition [13]: 26.2% | inhibition (Aurora kinase B [14]): 93.5% | Activity (A549 [43]): Active | Activity [44]: Active | inhibition (Aurora kinase B [15]): 41.6% | Activity (A549 [16]): 50.28% | IC50 [17]: 7 µM | inhibition [18]: 30.1% | IC50 (A549 [19]): 10.1 µM | Activity [21]: 71.31% | inhibition [22]: 38.3% | inhibition (Aurora kinase B [23]): 4.5% | inhibition [24]: 2.2% | inhibition [25]: 88.2% | inhibition [26]: 75.4% | inhibition [27]: 0.4% | Activity (U-251): 31.7% | IC50 [28]: 9.75 µM | Activity [29]: 55.46% | Activity [30]: 27.99% | Activity [45]: Active | IC50 [31]: 0.128 µM | inhibition [32]: 13.4% | inhibition [33]: 61.8% | inhibition [34]: 55.3% | Activity (A549 [46]): Active | inhibition [37]: 14.9% | Activity (NCI-H1975): 60.01% | inhibition [38]: 30.6% | inhibition [39]: 19.1% | IC50 [40]: 11.5 µM
